# Screens: PubChem BioAssay, Johns Hopkins Ion Channel Center
# KCNQ1 block = human KCNQ1 channel inhibition; P51787; CHO-K1 KCNQ1, FluxOR thallium flux fluorescence; stronger effect = higher value; B-score at 10 µM; 310,000 compounds, 1.3% hits; AID 2642;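 active = compounds whose thallium flux B-score, printed positive for inhibition, exceeds three library SD while starting fluorescence stays within three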;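 note: channel opened by potassium depolarization with thallium stimulus after 20 min compound exposure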
# Target sequence (P51787 whole entry, looked up): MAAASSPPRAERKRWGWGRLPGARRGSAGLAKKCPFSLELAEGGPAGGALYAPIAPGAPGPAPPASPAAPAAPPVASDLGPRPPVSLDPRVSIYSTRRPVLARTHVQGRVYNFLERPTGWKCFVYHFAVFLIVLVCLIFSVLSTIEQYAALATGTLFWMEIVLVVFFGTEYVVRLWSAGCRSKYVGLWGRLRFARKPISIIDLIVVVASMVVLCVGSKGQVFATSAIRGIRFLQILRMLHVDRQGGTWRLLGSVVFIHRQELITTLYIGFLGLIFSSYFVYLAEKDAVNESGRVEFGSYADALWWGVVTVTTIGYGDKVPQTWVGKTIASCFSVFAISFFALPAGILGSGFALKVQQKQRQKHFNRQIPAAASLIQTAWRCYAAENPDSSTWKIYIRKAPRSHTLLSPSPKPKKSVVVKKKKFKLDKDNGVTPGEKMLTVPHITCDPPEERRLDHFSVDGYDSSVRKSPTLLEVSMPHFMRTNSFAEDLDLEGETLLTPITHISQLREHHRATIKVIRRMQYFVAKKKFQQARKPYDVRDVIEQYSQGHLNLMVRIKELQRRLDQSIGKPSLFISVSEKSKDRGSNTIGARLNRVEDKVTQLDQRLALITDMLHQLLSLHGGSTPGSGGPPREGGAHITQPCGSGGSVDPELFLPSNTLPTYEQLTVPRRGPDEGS
# KCNK3 inh = human KCNK3 channel inhibition, primary screen. CHO-KCNK3 thallium flux, FluxOR fluorescence; stronger effect = lower value. 340,000 compounds, 0.84% hits. AID 602410. O14649. B-score at 10 µM;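 active = B-score under library mean minus 4 SD, starting fluorescence ratio at most library mean plus 5 SD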;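 note: more negative B-score means stronger inhibition of thallium flux through KCNK3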
# KCNQ1 pot = potentiators or activators of human KCNQ1 potassium channel; CHO-K1 KCNQ1, thallium flux FluxOR fluorescence; stronger effect = higher value; B-score at 10 µM; 310,000 compounds, 0.35% hits; AID 2648;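 active = fluorescence ratio B-score, a plate-corrected score, at least three library SD, with initial intensity B-score within 5 SD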
#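 Assay system: CHO-K1 cells stably expressing KCNQ1. Medium: assay buffer for compound exposure, DMSO matched across wells. Timing: 37 °C overnight plating, 90-min dark dye load, 20-min compound pretreatment. Signal: kinetic FluxOR fluorescence, 10 s baseline plus 110 s post-stimulus.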
# KCNK9 inh = inhibitors of human KCNK9 two-pore domain potassium channel; Q9NPC2; HEK293 KCNK9, FluxOR thallium flux fluorescence; stronger effect = lower value; B-score at 10 µM; 310,000 compounds, 1.2% hits;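 active = ratio B-score over 3 SD below the library mean, with starting fluorescence within 5 SD of its mean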;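 note: negative B-score means less thallium flux so channel inhibition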
# hERG protect = compounds protecting human hERG from proarrhythmic drug block; CHO-hERG, FluxOR thallium flux, dofetilide IC70 present; activation (rescue from dofetilide block), less the hit threshold, % at 10 µM; 310,000 compounds, 0.51% hits; AID 1511;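 active = activation above the mean of controls blocked by dofetilide plus 5 SD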;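 note: thallium influx through hERG after potassium depolarization seen as dye fluorescence rise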
# Numbers without * were called inactive; i = inactive; / = not tested or not shown. Hits are enriched below; roughly 3.1% of the tested compounds scored in any of these assays.
SMILES,KCNQ1 block,KCNK3 inh,KCNQ1 pot,KCNK9 inh,hERG protect
CC(=O)c1cccc(S(=O)(=O)N2CCn3cccc3C2C)c1 (stereo unspecified),/,i,/,/,/
CCOC(=O)C1=C(O)c2ccccc2C(=O)/C1=C\c1ccc(CC)cc1,i,i,8*,i,1.9
COCCN(CCOC)Cc1c(O)ccc2c1O/C(=C\c1ccco1)C2=O,11*,i,i,i,-26.1
CCc1nnc(NC(=O)CSc2nc(-c3ccccc3)cc(-c3ccc(OC)cc3)c2C#N)s1,i,i,i,i,6.4*
C=CCn1c(=O)c(C(=O)NCCc2ccccc2)c(O)c2ccccc21,6*,i,i,i,-3.0
COc1cccc(CN(C)C(=O)c2cc(-c3ccc(F)cc3)nc3ccccc23)c1,11*,-8.93*,i,i,-33.1
Cc1nc(S(=O)(=O)Cc2ccccc2Cl)nc2c1CCC2,i,i,i,i,-10.6
O=[N+]([O-])c1cc(Br)c(O)c(/C=N/Nc2nnnn2-c2cccc3ccccc23)c1,7*,i,i,i,-35.8
CCN(C(=O)CCN1C(=O)c2ccccc2C1=O)C1CCCCC1,i,i,i,i,-2.9
COc1nccnc1NS(=O)(=O)c1ccc(NC(=S)NC(=O)c2ccccc2F)cc1,i,i,8*,i,1.5
COc1ccc(CCC(=O)NCCc2ccc(Cl)cc2)cc1,i,i,i,i,-6.0
Cc1ccc2c(c1)N(CC(=O)NCc1cccs1)C(=O)CO2,i,i,i,i,-10.3
CCC(NC(=O)NCc1cccnc1)(C(F)(F)F)C(F)(F)F,i,i,i,i,-2.5
COc1ccccc1-n1c(=S)sc2c(=O)n(Cc3ccco3)c(SC)nc21,9*,i,i,i,-13.4
Cc1nc(NC(=O)c2ccccc2)sc1C1(C)CC(c2ccccc2F)=NO1 (stereo unspecified),i,i,i,i,-9.1
O=C(OC(C(=O)Nc1cc(Cl)cc(Cl)c1)c1ccccc1)C1=COCCO1 (stereo unspecified),i,i,i,i,-8.0
O=C(N1CCc2cc(S(=O)(=O)NC[C@H]3O[C@@H](n4ccc(=O)[nH]c4=O)[C@H](O)[C@@H]3O)ccc2C1)C(F)(F)F,/,i,/,/,/
O=c1cc(-c2ccccc2)cc(-c2ccccc2)n1O,i,i,23*,i,18.1*
Cc1nc(N2CCCCC2C)c2c(C)c(C(=O)Nc3cccc(C(F)(F)F)c3)sc2n1 (stereo unspecified),7*,i,i,i,-9.7
COc1ccc(-c2csc(NC(=S)NC(=O)c3ccc(S(=O)(=O)N(C)C)cc3)n2)cc1OC,i,i,i,i,-7.9
Cc1ccc(N2C(=O)c3cccc4c(N5CCN(C)CC5)ccc(c34)C2=O)c2cccnc12,9*,/,i,i,-21.4
CCC(=O)N(CC)c1nc(-c2ccc(OC)cc2)cs1,i,i,i,i,9.0*
CC1CCCCN1C(=O)CCC(=O)Nc1nnc(C2CCCCC2)s1 (stereo unspecified),i,i,i,-6.89*,-6.4
CSc1ccc(CN(C)Cc2cc(=O)oc3c(C)c(C)ccc23)cc1,7*,i,i,i,-15.2
COc1ccc(-c2csc(N(CCCN(C)C)C(=O)c3ccccc3Cl)n2)cc1,i,i,11*,i,-4.1
SMILES,KCNQ1 block,KCNK3 inh,KCNQ1 pot,KCNK9 inh,hERG protect
N/C(=N\OC(=O)c1ccccc1Br)c1cccc([N+](=O)[O-])c1,i,i,i,-7.13*,-6.8
CN(C)CCN(C(=O)c1cccc2ccccc12)c1nc2cc3c(cc2s1)OCO3,6*,i,i,i,-21.4
O=C(NC(=S)Nc1ccc(N2CCOCC2)c(Cl)c1)c1cccs1,i,i,i,i,0.6
Cn1cc(Br)c(C(=O)N2CCN(c3cccc(Cl)c3)CC2)n1,i,i,i,i,-5.4
CC(C)(C)OC(=O)NCCCC[C@H](NC(=O)c1nc[nH]c1C(=O)N1CCc2ccccc2C1)C(=O)OC(C)(C)C,i,i,i,i,-12.2
CCN(CC)S(=O)(=O)c1cccc(-c2nnc(SCC(=O)c3cc(C)n(C4CC4)c3C)o2)c1,i,i,i,i,-16.3
CCCC1N2CC3([N+](=O)[O-])CN1CC([N+](=O)[O-])(C2)C3(C)C (stereo unspecified),i,i,i,i,-8.1
Cc1ccccc1NC(=O)CN1C(=O)S/C(=C\c2cccn2-c2cccc(C(=O)O)c2)C1=O,i,i,i,i,0.4
O=S(=O)(c1ccc(SCc2cccc(Cl)c2)nc1)N1CCCC1,/,-9.52*,/,/,/
O=C(NCc1cn(-c2ccccc2)nc1-c1ccccc1)c1cc([N+](=O)[O-])cc([N+](=O)[O-])c1,i,i,i,i,-5.4
CN(C)S(=O)(=O)c1ccc(Cl)c(C(=O)Nc2ccccc2[N+](=O)[O-])c1,i,i,i,i,-14.2
CCOC(=O)C1(CC2CC2)CCN(Cc2cn[nH]c2-c2cccc(F)c2)CC1,i,i,i,i,-9.9
CC1(C)C[C@@H]2C[C@@](C)(CN2C(=O)c2cc(COc3cccc(C(F)(F)F)c3)on2)C1,7*,i,i,i,-14.2
O=C(NC(=S)Nc1ccc(N2CCOCC2)c(Cl)c1)c1sc2ccccc2c1Cl,i,i,21*,i,21.1*
CCCCc1c(O)nc(SCC(=O)N2CCCCC2)n(-c2ccccc2C)c1=O,i,i,i,i,9.8*
C=CCC1(O)C(=O)N2C(=C1C(=O)OCC)c1ccc3ccccc3c1CC2(C)C (stereo unspecified),i,i,i,i,-17.3
NC(=O)CN1CCN(c2cccc(Cl)c2)CC1,i,i,i,i,-10.8
O=C(CN(c1cccc(Br)c1)S(=O)(=O)c1ccccc1)N/N=C/c1cc([N+](=O)[O-])ccc1O,16*,i,i,i,-19.6
COCCNC(=S)Nc1ccc(Cl)c(Cl)c1,6*,i,i,i,-10.8
Cc1ccccc1OCc1nc2ccccc2c(=O)n1/N=C/c1ccco1,i,i,i,-6.91*,-4.7
C=CCN1C(=O)CSc2ccc(C(=O)NCc3cccs3)cc21,i,i,i,i,46.5*
COc1cc(OC)c(NC(=S)Nc2cc(Cl)cc(Cl)c2)cc1Cl,10*,i,i,i,-10.7
CCOc1ccccc1C1CC(c2ccc(Br)cc2)Nc2nc(N)nn21 (stereo unspecified),i,i,i,i,-5.2
c1ccc(CN2CCC(Nc3nc(-c4ccccc4)nc4ccccc34)CC2)cc1,i,i,i,i,-18.7
CCc1nc2ccc(F)cc2c(C(=O)NC2CCCCC2C)c1C (stereo unspecified),i,i,i,i,-13.6
O=C(NCCCN1CCCC1=O)Nc1ccc(F)c(Cl)c1,6*,i,i,i,-11.3
COc1ccc(OCC(=O)Nc2ccc(N3CCN(Cc4ccccc4F)CC3)cc2)cc1,i,i,i,i,-13.9
